Measured values taken from ChEMBL document CHEMBL2146434, “Synthesis and biological evaluation of new amino acid and dipeptide derivatives of neocryptolepine as anticancer agents” (J Med Chem, 2012).
Structures can show the parent of a compound that is named as a salt.

Legend:
[1] = Solubility of the compound in water; type: physicochemical; conditions: buffer
LoVo = assay: Cytotoxicity against human LoVo cells after 72 hrs by SRB assay; type: functional, cell-based
Outline: (§1)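 IC50 is the compound concentration giving 50% inhibition of cell proliferation. It was determined on normal mouse BALB/3T3 fibroblasts and on human A549, MCF-7 and LoVo cancer lines, with doxorubicin hydrochloride and DiMIQ as reference compounds.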

KB = assay: Cytotoxicity against human KB cells after 72 hrs by SRB assay; type: functional, cell-based
MCF7 = assay: Cytotoxicity against human MCF7 cells after 72 hrs by SRB assay; type: functional, cell-based; conditions: MCF7, 72 h; outline: as §1
[2] = Ratio of IC50 for compound to ratio of IC50 for DiMIQ for BALB mouse 3T3 cells; type: cell-based; conditions: read-out: Ratio IC50
A549 = assay: Cytotoxicity against human A549 cells after 72 hrs by SRB assay; type: functional, cell-based; conditions: A549, 72 h; outline: as §1
Mus musculus [3] = assay: Toxicity in C57BL/6 mouse xenografted with mouse LLC cells assessed as body weight loss at 30 mg/kg/day, ip administered on day 9 to day 12 of tumor implantation; type: organism-based; design: route intraperitoneal; conditions: in vivo
Outline: (§2)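 Mouse Lewis lung carcinoma (LLC) cells inoculated sc into mice. Daily dosing from day 9: 15 mg kg⁻¹ day⁻¹ through day 13 or 30 mg kg⁻¹ day⁻¹ through day 12; 25 or 50 mg kg⁻¹ day⁻¹ through day 13. Route is given as ip in tables and text but sc in figure legends. Body weight monitored for loss alongside tumor growth. Single 100 mg/kg cyclophosphamide dose as cytostatic control.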

[4] = tested on: Lewis lung carcinoma cell line; assay: Antineoplastic activity against mouse LLC cells xenografted in C57BL/6 mouse assessed as tumor growth inhibition at 15 mg/kg/day, ip administered on day 9 to day 13 of tumor implantation measured on day 11; type: functional; conditions: route intraperitoneal, read-out: TGI
Outline: (§3)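 Mice bore Lewis lung carcinoma (LLC) inoculated subcutaneously and received test agents intraperitoneally at 15–50 mg kg⁻¹ day⁻¹ from day 9 or day 10. A single 100 mg/kg cyclophosphamide dose was the cytostatic control. Tumor growth was followed as the group median, and TGI% was calculated from medians versus untreated controls. Significance was tested by nonparametric Kruskal–Wallis multiple comparison, p < 0.05.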

[5] = tested on: Lewis lung carcinoma cell line; assay: Antineoplastic activity against mouse LLC cells xenografted in C57BL/6 mouse assessed as tumor growth inhibition at 30 mg/kg/day, ip administered on day 9 to day 12 of tumor implantation measured on day 14; type: functional; conditions: route intraperitoneal, read-out: TGI; outline: as §3
[6] = Dissociation constant, pKa of the compound in PBS buffer at 5 uM at pH 2 to 10 by UV-spectrophotometric analysis; type: physicochemical
Outline: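 UV spectrophotometric titration at a final compound concentration of 5 μM. At this concentration the absorbance–concentration relationship stayed linear. pKa was read from spectral changes across pH.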

[7] = Octanol-water partition coefficient, log P of the compound in citric buffer at pH 2.5 by spectrophotometric analysis; type: physicochemical
Outline: (§4)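 Octanol–water partitioning, with log P defined as log(C_octanol/C_water). Compound in the aqueous phase was measured spectrophotometrically, and octanol content was obtained by subtracting the supernatant concentration from the total. Values are the mean of two independent experiments, each run in triplicate.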

Mus musculus [8] = assay: Toxicity in C57BL/6 mouse xenografted with mouse LLC cells at 30 mg/kg/day, ip administered on day 9 to day 12 of tumor implantation; type: organism-based; design: route intraperitoneal; conditions: in vivo; outline: as §2
[9] = tested on: Lewis lung carcinoma cell line; assay: Antineoplastic activity against mouse LLC cells xenografted in C57BL/6 mouse assessed as tumor growth inhibition at 15 mg/kg/day, ip administered on day 9 to day 13 of tumor implantation measured on day 23; type: functional; conditions: route intraperitoneal, read-out: TGI; outline: as §3
[10] = tested on: Lewis lung carcinoma cell line; assay: Antineoplastic activity against mouse LLC cells xenografted in C57BL/6 mouse assessed as tumor growth inhibition at 15 mg/kg/day, ip administered on day 9 to day 13 of tumor implantation measured on day 18; type: functional; conditions: route intraperitoneal, read-out: TGI; outline: as §3
[11] = tested on: Lewis lung carcinoma cell line; assay: Antineoplastic activity against mouse LLC cells xenografted in C57BL/6 mouse assessed as tumor growth inhibition at 30 mg/kg/day, ip administered on day 9 to day 12 of tumor implantation measured on day 16; type: functional; conditions: route intraperitoneal, read-out: TGI; outline: as §3
[12] = tested on: Lewis lung carcinoma cell line; assay: Antineoplastic activity against mouse LLC cells xenografted in C57BL/6 mouse assessed as tumor growth inhibition at 15 mg/kg/day, ip administered on day 9 to day 13 of tumor implantation measured on day 14; type: functional; conditions: route intraperitoneal, read-out: TGI; outline: as §3
Mus musculus [13] = assay: Toxicity in C57BL/6 mouse xenografted with mouse LLC cells assessed as body weight loss at 30 mg/kg/day, sc administered on day 9 to day 12 of tumor implantation; type: organism-based; design: route subcutaneous; conditions: in vivo; outline: as §2
[14] = tested on: Lewis lung carcinoma cell line; assay: Antineoplastic activity against mouse LLC cells xenografted in C57BL/6 mouse assessed as tumor growth inhibition at 30 mg/kg/day, ip administered on day 9 to day 12 of tumor implantation measured on day 18; type: functional; conditions: route intraperitoneal, read-out: TGI; outline: as §3
Mus musculus [15] = assay: Toxicity in C57BL/6 mouse xenografted with mouse LLC cells assessed as body weight loss at 15 mg/kg/day, ip administered on day 9 to day 13 of tumor implantation; type: organism-based; design: route intraperitoneal; conditions: in vivo
Outline: (§5)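 Body weight was tracked in C57BL/6 mice bearing subcutaneously inoculated LLC during therapy given daily from day 9 to day 13. A single 100 mg/kg dose of cyclophosphamide served as the cytostatic control group.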

Mus musculus [16] = assay: Toxicity in C57BL/6 mouse xenografted with mouse LLC cells at 15 mg/kg/day, ip administered on day 9 to day 13 of tumor implantation; type: organism-based; design: route intraperitoneal; conditions: in vivo; outline: as §2
[17] = tested on: Lewis lung carcinoma cell line; assay: Antineoplastic activity against mouse LLC cells xenografted in C57BL/6 mouse assessed as tumor growth inhibition at 15 mg/kg/day, ip administered on day 9 to day 13 of tumor implantation measured on day 16; type: functional; conditions: route intraperitoneal, read-out: TGI; outline: as §3
[18] = tested on: Lewis lung carcinoma cell line; assay: Antineoplastic activity against mouse LLC cells xenografted in C57BL/6 mouse assessed as tumor growth inhibition at 30 mg/kg/day, ip administered on day 9 to day 12 of tumor implantation measured on day 23; type: functional; conditions: route intraperitoneal, read-out: TGI; outline: as §3
[19] = tested on: Lewis lung carcinoma cell line; assay: Antineoplastic activity against mouse LLC cells xenografted in C57BL/6 mouse assessed as tumor growth inhibition at 30 mg/kg/day, ip administered on day 9 to day 12 of tumor implantation measured on day 11; type: functional; conditions: route intraperitoneal, read-out: TGI; outline: as §3
Mus musculus [20] = assay: Toxicity in C57BL/6 mouse xenografted with mouse LLC cells assessed as body weight loss at 15 mg/kg/day, sc administered on day 9 to day 13 of tumor implantation; type: organism-based; design: route subcutaneous; conditions: in vivo; outline: as §5
[21] = tested on: Lewis lung carcinoma cell line; assay: Antineoplastic activity against mouse LLC cells xenografted in C57BL/6 mouse assessed as tumor growth inhibition at 15 mg/kg/day, ip administered on day 9 to day 13 of tumor implantation measured on day 21; type: functional; conditions: route intraperitoneal, read-out: TGI; outline: as §3
[22] = tested on: Lewis lung carcinoma cell line; assay: Antineoplastic activity against mouse LLC cells xenografted in C57BL/6 mouse assessed as tumor growth inhibition at 30 mg/kg/day, ip administered on day 9 to day 12 of tumor implantation measured on day 21; type: functional; conditions: route intraperitoneal, read-out: TGI; outline: as §3
[23] = Octanol-water partition coefficient, log P of the compound in PBS buffer at pH 7.4 by spectrophotometric analysis; type: physicochemical; outline: as §4
Mus musculus [24] = assay: Toxicity in C57BL/6 mouse xenografted with mouse LLC cells assessed as body weight loss at 50 mg/kg/day, sc administered on day 9 to day 13 of tumor implantation; type: organism-based; design: route subcutaneous; conditions: in vivo; outline: as §2
[25] = Toxicity in human erythrocytes assessed as hemolysis at 0.3 mM after 30 mins by spectrophotometric analysis; type: cell-based, Erythrocyte; conditions: read-out: Activity
Outline: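 Human erythrocyte suspension under isotonic conditions (pH 7.4, hematocrit 50%). Compound added across a concentration series and incubated 30 min at 37 °C before hemolysis was scored. Mean ± SD of three individual determinations. Statistics by Mann–Whitney U test, p < 0.05.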

Cc1c2c3cc(NC(=O)[C@H]4CCCN4)ccc3nc-2n(C)c2ccccc12.Cl.Cl
solubility [1]: soluble | IC50 (LoVo): 620 nM | IC50 (KB): 730 nM | IC50 (MCF7): 600 nM | selectivity ratio [2]: 5 | IC50 (A549): 320 nM

COc1cccc2c1C(=O)c1c(O)c3c(c(O)c1C2=O)C[C@@](O)(C(=O)CO)C[C@@H]3O[C@H]1C[C@H](N)[C@H](O)[C@H](C)O1 [DOXORUBICIN HYDROCHLORIDE]
IC50 (LoVo): 110 nM | IC50 (KB): 840 nM | IC50 (MCF7): 440 nM

Cc1c2c3cc(NC(=O)[C@@H]4CCCN4)ccc3nc-2n(C)c2ccccc12.Cl.Cl
solubility [1]: soluble | Activity (Mus musculus [3]): <= 15% | inhibition in vivo at 15 mg/kg/day [4]: 42% | inhibition in vivo at 30 mg/kg/day [5]: 74% | pKa at 5 µM [6]: 7.2 | IC50 (LoVo): 810 nM | logP [7]: -1.9 | Activity (Mus musculus [8]): Toxic | inhibition in vivo at 15 mg/kg/day [9]: 24.6% | inhibition in vivo at 15 mg/kg/day [10]: 8.38% | inhibition in vivo at 30 mg/kg/day [11]: 75.8% | IC50 (KB): 420 nM | inhibition in vivo at 15 mg/kg/day [12]: 42.6% | Activity (Mus musculus [13]): <= 15% | inhibition in vivo at 30 mg/kg/day [14]: 50% | Activity (Mus musculus [15]): <= 15% | Activity (Mus musculus [16]): Toxic | inhibition in vivo at 15 mg/kg/day [17]: 47.7% | inhibition in vivo at 30 mg/kg/day [18]: 41.1% | inhibition in vivo at 30 mg/kg/day [19]: 61.2% | IC50 (MCF7): 820 nM | Activity (Mus musculus [20]): <= 15% | selectivity ratio [2]: 5 | inhibition in vivo at 15 mg/kg/day [21]: 0% | IC50 (A549): 480 nM | inhibition in vivo at 30 mg/kg/day [22]: 37.9% | logD [23]: 1.4 | Activity (Mus musculus [24]): <= 15%

Cc1c2ccccc2nc2c1c1cc(NC(=O)[C@@H](N)Cc3cnc[nH]3)ccc1n2C
IC50 (KB): 5960 nM

Cc1c2c3cc(NC(=O)[C@H](N)Cc4cnc[nH]4)ccc3nc-2n(C)c2ccccc12.Cl
solubility [1]: soluble | IC50 (KB): 4850 nM

Cc1c2ccccc2nc2c1c1cc(NC(=O)[C@@H](N)CO)ccc1n2C
IC50 (KB): 5960 nM

Cc1c2c3cc(NC(=O)CN)ccc3nc-2n(C)c2ccccc12.Cl.Cl
solubility [1]: soluble | Activity (Mus musculus [3]): <= 15% | inhibition in vivo at 15 mg/kg/day [4]: 42.4% | inhibition in vivo at 30 mg/kg/day [5]: 54.7% | pKa at 5 µM [6]: 7.2 | IC50 (LoVo): 880 nM | logP [7]: -1.9 | Activity (Mus musculus [8]): Toxic | inhibition in vivo at 15 mg/kg/day [9]: 25.8% | inhibition in vivo at 15 mg/kg/day [10]: 0% | inhibition in vivo at 30 mg/kg/day [11]: 55.3% | IC50 (KB): 670 nM | inhibition in vivo at 15 mg/kg/day [12]: 47.4% | Activity (Mus musculus [13]): <= 15% | inhibition in vivo at 30 mg/kg/day [14]: 14.3% | Activity (Mus musculus [15]): <= 15% | Activity (Mus musculus [16]): Toxic | inhibition in vivo at 15 mg/kg/day [17]: 23.9% | inhibition in vivo at 30 mg/kg/day [18]: 19.7% | hemolysis at 0.5 h, 300 µM [25]: 42.5% | inhibition in vivo at 30 mg/kg/day [19]: 50.1% | IC50 (MCF7): 1450 nM | Activity (Mus musculus [20]): <= 15% | selectivity ratio [2]: 5 | inhibition in vivo at 15 mg/kg/day [21]: 26.1% | IC50 (A549): 1310 nM | inhibition in vivo at 30 mg/kg/day [22]: 13.5% | logD [23]: 0.6 | Activity (Mus musculus [24]): <= 15%

Cc1c2c3cc(NC(=O)[C@@H](N)Cc4cnc[nH]4)ccc3nc-2n(C)c2ccccc12.Cl
solubility [1]: soluble | IC50 (KB): 3460 nM

Cc1c2c3cc(NC(=O)CNC(=O)[C@@H](N)Cc4cnc[nH]4)ccc3nc-2n(C)c2ccccc12.Cl
solubility [1]: soluble | IC50 (KB): 3640 nM

Cc1c2c3cc(NC(=O)[C@@H]4CCCN4C(=O)[C@@H]4CCCN4)ccc3nc-2n(C)c2ccccc12.Cl.Cl
solubility [1]: soluble | IC50 (LoVo): 360 nM | IC50 (KB): 560 nM | IC50 (MCF7): 960 nM | selectivity ratio [2]: 5 | IC50 (A549): 540 nM

Cc1c2c3cc(NC(=O)[C@@H]4CCCN4C(=O)CN)ccc3nc-2n(C)c2ccccc12.Cl.Cl
solubility [1]: soluble | IC50 (LoVo): 440 nM | IC50 (KB): 700 nM | IC50 (MCF7): 1130 nM | selectivity ratio [2]: 5 | IC50 (A549): 860 nM

Cc1c2ccccc2nc2c1c1cc(NC(=O)[C@@H]3CCCN3)ccc1n2C
IC50 (KB): 4390 nM
